Experiments:
[1] = Selectivity index, ratio of CC50 for human PBMC cells to EC50 for HIV1; assay type: toxicity, cell-based; conditions: read-out: Ratio CC50/EC50
Procedure, shortened: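 Ratio of PBMC CC50 to anti-HIV-1 EC50. Both were measured in PHA-activated, IL-2-maintained PBMCs. For EC50, cells were infected with Ba-L isolate (R5-tropic, subtype B), plated at 2 × 10⁵ cells/well in triplicate and treated with various concentrations for 7 days at 37 °C, 5% CO2. Supernatant p24 was measured by capture ELISA against untreated infected cells. CC50 came from XTT viability.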

[2] = tested on: Human immunodeficiency virus 1; assay: Inhibition of HIV1 viral replication infected in human PBMC cells assessed as viral p24Ag concentration after 7 days postinfection by ELISA relative to untreated control; assay type: functional
Procedure, shortened: (§1)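 HIV-1 Ba-L (R5-tropic, subtype B) grown in PHA-activated donor PBMCs. PBMCs stimulated 2–3 days with 5 μg/mL PHA, then kept with 5 U/mL IL-2. Cells plated at 2 × 10⁵/well in triplicate with a range of compound concentrations. After 7 days at 37 °C, 5% CO₂, supernatant p24 measured by capture ELISA. EC₅₀ derived against untreated infected cells.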

[3] = Cytotoxicity against human PBMC by XTT assay; assay type: cell-based; conditions: PBMC (peripheral blood mononuclear cells)
Procedure, shortened: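 PBMCs held in RPMI 1640 with 10% heat-inactivated FBS, penicillin, streptomycin, 2 mM glutamine and 10 mM HEPES. Activated with 5 µg/mL PHA for 2–3 days, then kept with 5 U/mL IL-2. Cells exposed to a range of concentrations. Viability read by XTT, OD 450 nm 2 h after addition. CC50 is the concentration giving 50% viability loss versus untreated controls.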

[4] = tested on: Human immunodeficiency virus 1; assay: Inhibition of HIV1 viral replication infected in human PBMC cells assessed as viral p24Ag concentration after 7 days postinfection by ELISA; assay type: functional, organism-based; conditions: Human immunodeficiency virus 1, PBMC, 168 h; procedure, shortened: as §1

SMILES	selectivity ratio [1]	inhibition (INH) [2]	CC50 [3]	EC50 [4]
CCOC(=O)c1cn(COCCO)c2ccc(F)cc2c1=O	18	30%	1500 µM	83.3 µM
CCOC(=O)c1cn(COCCO)c2ccc(Cl)cc2c1=O	36	45%	1800 µM	50 µM
O=C(NCc1ccccc1)c1cn(COCCO)c2ccc(Cl)cc2c1=O	711	98%	3200 µM	4.5 µM
CCOC(=O)c1cn(Cc2ccccc2)c2ccc(Cl)cc2c1=O	18	24%	1840 µM	104 µM
O=C(NCc1ccccc1)c1c[nH]c2ccc(Cl)cc2c1=O	26	47%	1400 µM	53 µM
NNC(=O)c1cn(COCCO)c2ccc(Cl)cc2c1=O	960	99%	2400 µM	2.5 µM
O=C(NCc1ccccc1)c1cn(COCCO)c2ccc(F)cc2c1=O	1000	90%	2800 µM	2.8 µM
NNC(=O)c1c[nH]c2ccc(Cl)cc2c1=O	14	29%	1230 µM	86 µM
O=C(O)c1cn([C@@H]2O[C@H](CO)[C@@H](O)[C@H]2O)c2ccc(Cl)cc2c1=O	1130	99%	1700 µM	1.5 µM
NNC(=O)c1cn(COCCO)c2ccc(F)cc2c1=O	275	96%	909 µM	3.3 µM
O=C(O)c1cn(Cc2ccccc2)c2ccc(Cl)cc2c1=O	22	29%	1890 µM	86 µM
CCOC(=O)c1c[nH]c2ccc(Cl)cc2c1=O	39	58%	1660 µM	43 µM
Cc1cn([C@H]2C[C@H](N=[N+]=[N-])[C@@H](CO)O2)c(=O)[nH]c1=O [ZIDOVUDINE]	2520	94%	126 µM	0.05 µM

Source: ChEMBL document CHEMBL1152418, “Synthesis, antiviral activity and molecular modeling of oxoquinoline derivatives” (Bioorg Med Chem, 2009)
